In brackets after ≈: the same amount, converted by molar mass. Activity calls are given as the source filed them. The rule behind the calls is not given here.
Columns and labels:
Blood [1] = assay: Inhibition of LPS-stimulated TNFalpha production in human Whole blood; assay type: functional, tissue-based
[2] = target: T1, Inhibitor of nuclear factor kappa-B kinase subunit alpha (Homo sapiens, UniProt O15111); assay: Inhibition of IKK1 in presence of 1 uM ATP
T1 sequence (O15111 whole entry): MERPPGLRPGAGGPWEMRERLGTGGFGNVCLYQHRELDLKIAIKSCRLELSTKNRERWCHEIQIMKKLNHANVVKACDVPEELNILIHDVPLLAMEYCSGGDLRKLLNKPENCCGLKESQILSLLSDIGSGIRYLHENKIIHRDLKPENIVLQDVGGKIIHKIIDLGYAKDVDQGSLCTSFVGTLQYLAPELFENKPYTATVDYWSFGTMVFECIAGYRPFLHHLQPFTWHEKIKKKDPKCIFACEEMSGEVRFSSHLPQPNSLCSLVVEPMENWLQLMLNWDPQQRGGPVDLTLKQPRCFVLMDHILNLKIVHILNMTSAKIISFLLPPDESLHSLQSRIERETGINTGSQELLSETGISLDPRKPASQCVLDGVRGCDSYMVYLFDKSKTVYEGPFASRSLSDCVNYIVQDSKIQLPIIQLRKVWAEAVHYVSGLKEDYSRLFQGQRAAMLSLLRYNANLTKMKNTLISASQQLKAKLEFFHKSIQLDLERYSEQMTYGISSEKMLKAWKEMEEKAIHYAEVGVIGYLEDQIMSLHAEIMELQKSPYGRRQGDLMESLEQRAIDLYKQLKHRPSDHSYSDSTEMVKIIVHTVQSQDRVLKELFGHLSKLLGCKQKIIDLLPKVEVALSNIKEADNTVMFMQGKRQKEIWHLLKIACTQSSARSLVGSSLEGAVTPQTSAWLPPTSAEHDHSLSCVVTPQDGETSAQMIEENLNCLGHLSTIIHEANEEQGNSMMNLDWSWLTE

[3] = target: T2, Inhibitor of nuclear factor kappa-B kinase subunit beta (Homo sapiens, UniProt O14920); assay: Inhibition of IKK2 in presence of 1 uM ATP
T2 sequence (O14920 whole entry): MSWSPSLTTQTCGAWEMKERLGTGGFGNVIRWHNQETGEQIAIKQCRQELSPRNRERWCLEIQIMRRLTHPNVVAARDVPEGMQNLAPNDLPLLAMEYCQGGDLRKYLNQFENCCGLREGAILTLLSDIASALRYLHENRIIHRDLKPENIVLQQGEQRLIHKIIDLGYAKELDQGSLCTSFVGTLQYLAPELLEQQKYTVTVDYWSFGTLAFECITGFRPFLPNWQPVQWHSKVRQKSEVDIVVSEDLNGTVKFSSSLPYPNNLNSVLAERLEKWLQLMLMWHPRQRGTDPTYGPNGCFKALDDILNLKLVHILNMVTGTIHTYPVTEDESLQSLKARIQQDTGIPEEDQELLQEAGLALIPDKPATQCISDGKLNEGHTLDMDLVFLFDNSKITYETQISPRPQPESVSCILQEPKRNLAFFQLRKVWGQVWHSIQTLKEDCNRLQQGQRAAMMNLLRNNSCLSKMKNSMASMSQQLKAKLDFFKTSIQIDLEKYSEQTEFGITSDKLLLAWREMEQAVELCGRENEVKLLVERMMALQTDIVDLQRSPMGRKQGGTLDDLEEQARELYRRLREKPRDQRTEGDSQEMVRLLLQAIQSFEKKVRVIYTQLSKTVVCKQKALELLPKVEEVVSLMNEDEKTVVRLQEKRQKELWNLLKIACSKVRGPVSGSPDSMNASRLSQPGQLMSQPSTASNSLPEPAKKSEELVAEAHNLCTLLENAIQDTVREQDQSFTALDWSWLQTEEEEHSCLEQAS

Albumin = Albumin (Homo sapiens, UniProt P02768); assay: Binding affinity to human serum albumin; assay type: ADME; conditions: isolated protein
[4] = target: T2, Inhibitor of nuclear factor kappa-B kinase subunit beta; assay: Inhibition of IKK2 in human A549 cells assessed as inhibition of TNFalpha-induced NFKB activation; assay type: cell-based
[5] = Clearance in rat at 1 mg/kg, iv; assay type: ADME, organism-based; set-up: dose 1 mg/kg, route intravenous; conditions: in vivo
Procedure, shortened: (§1)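 Rat pharmacokinetics: 1 mg/kg given IV (n = 2) or orally (n = 1); clearance derived from the IV arm.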

[6] = Half life in rat at 1 mg/kg, iv; assay type: ADME, organism-based; set-up: dose 1 mg/kg, route intravenous; conditions: in vivo; procedure, shortened: as §1
[7] = Oral bioavailability in rat at 1 mg/kg; assay type: ADME, organism-based; conditions: in vivo; procedure, shortened: as §1
[8] = Volume of distribution in rat; assay type: ADME, organism-based; conditions: in vivo; procedure, shortened: as §1
[9] = target: Voltage-gated inwardly rectifying potassium channel KCNH2 (Homo sapiens, UniProt Q12809); assay: Inhibition of human ERG
Cytochrome P450 3A4 = Cytochrome P450 3A4 (Homo sapiens, UniProt P08684); assay: inhibition of CYP3A4; assay type: ADME
[10] = Plasma protein binding in rat; assay type: ADME, cell-free; conditions: read-out: PPB (converted)
Cytochrome P450 1A2 = target: T3, Cytochrome P450 1A2 (Homo sapiens, UniProt P05177); assay: inhibition of CYP1A2; assay type: ADME
T3 sequence (P05177 whole entry): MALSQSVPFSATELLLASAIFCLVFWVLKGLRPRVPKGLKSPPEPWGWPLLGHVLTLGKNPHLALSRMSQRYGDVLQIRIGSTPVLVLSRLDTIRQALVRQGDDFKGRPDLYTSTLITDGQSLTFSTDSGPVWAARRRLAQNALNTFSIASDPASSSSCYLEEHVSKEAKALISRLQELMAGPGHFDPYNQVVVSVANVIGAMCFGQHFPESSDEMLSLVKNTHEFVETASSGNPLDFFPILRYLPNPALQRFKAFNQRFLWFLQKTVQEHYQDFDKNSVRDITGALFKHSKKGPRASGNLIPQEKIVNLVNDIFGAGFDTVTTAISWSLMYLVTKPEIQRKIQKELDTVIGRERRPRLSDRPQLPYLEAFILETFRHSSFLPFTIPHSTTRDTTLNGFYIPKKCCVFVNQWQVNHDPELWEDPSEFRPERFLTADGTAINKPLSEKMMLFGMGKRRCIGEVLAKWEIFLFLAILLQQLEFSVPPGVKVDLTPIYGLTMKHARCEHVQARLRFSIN

Rattus norvegicus [11] = assay: Antiinflammatory activity in Lewis rat assessed as inhibition of LPS-induced neutrophil lung infiltration at 30 umol/kg, po administered 30 mins before LPS challenge relative to vehicle-treated control; assay type: functional, organism-based
Procedure, shortened: (§2)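 Male Lewis rats (n = 4 per group, vehicle included) dosed orally at 10, 30 and 100 µmol/kg in 2% DMSO/0.5% methylcellulose with NaOH, 30 min before 20 min exposure to aerosolized 0.1 mg/ml E. coli 026:B6 LPS. Neutrophils in BAL fluid counted 4 h post-LPS by differential (Diff-Quick) and haemocytometer counts. Results given as % inhibition versus vehicle, ED50 derived; ANOVA with Dunnett's test.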

Rattus norvegicus [12] = assay: Antiinflammatory activity in po dosed Lewis rat assessed as inhibition of LPS-induced neutrophil lung infiltration compound administered 30 mins before LPS challenge relative to vehicle-treated control; assay type: functional; procedure, shortened: as §2
Hepatocyte [13] = assay: Intrinsic clearance in human hepatocytes; assay type: ADME, cell-based, Liver
Hepatocyte [14] = assay: Intrinsic clearance in rat hepatocytes; assay type: ADME, cell-based, Liver
[15] = Fraction unbound in human plasma; assay type: ADME, cell-free
Cytochrome P450 2C9 = Cytochrome P450 2C9 (Homo sapiens, UniProt P11712); assay: inhibition of CYP2C9; assay type: ADME
Blood [16] = assay: Inhibition of LPS-stimulated TNFalpha production in rat Whole blood; assay type: functional, tissue-based
[17] = Plasma protein binding in human; assay type: ADME, cell-free; conditions: read-out: PPB (converted)
[18] = Aqueous solubility of the compound; assay type: physicochemical; conditions: aqueous solution
Cytochrome P450 2D6 = Cytochrome P450 2D6 (Homo sapiens, UniProt P10635); assay: inhibition of CYP2D6; assay type: ADME
Cytochrome P450 2D6, sequence (P10635 whole entry): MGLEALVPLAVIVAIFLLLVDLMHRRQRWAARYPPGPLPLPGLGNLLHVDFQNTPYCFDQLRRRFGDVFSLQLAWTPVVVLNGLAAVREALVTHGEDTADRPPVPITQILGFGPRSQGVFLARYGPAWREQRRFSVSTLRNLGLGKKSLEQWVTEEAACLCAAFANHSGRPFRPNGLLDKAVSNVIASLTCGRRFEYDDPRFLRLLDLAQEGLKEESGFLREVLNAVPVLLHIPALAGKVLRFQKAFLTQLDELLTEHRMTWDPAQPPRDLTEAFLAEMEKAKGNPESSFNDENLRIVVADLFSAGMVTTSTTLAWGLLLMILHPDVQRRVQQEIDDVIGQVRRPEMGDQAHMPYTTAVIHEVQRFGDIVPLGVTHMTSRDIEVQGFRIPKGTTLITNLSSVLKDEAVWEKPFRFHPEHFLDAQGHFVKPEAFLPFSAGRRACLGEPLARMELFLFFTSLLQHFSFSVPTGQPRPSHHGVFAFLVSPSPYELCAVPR

Cytochrome P450 2C9, sequence (P11712 whole entry): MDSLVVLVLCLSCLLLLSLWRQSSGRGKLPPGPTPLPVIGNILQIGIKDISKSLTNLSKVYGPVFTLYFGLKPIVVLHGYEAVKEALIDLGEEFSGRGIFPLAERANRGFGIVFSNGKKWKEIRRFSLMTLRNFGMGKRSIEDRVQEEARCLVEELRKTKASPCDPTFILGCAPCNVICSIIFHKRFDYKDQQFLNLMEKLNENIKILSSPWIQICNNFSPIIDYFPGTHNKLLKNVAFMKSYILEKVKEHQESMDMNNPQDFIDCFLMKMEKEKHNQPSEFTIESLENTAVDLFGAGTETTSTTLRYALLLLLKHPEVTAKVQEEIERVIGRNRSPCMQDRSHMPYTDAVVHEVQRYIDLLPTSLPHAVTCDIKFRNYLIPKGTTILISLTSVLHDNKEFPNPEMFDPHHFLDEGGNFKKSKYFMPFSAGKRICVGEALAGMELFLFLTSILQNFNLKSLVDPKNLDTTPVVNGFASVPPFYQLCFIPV
Voltage-gated inwardly rectifying potassium channel KCNH2, sequence (Q12809 whole entry): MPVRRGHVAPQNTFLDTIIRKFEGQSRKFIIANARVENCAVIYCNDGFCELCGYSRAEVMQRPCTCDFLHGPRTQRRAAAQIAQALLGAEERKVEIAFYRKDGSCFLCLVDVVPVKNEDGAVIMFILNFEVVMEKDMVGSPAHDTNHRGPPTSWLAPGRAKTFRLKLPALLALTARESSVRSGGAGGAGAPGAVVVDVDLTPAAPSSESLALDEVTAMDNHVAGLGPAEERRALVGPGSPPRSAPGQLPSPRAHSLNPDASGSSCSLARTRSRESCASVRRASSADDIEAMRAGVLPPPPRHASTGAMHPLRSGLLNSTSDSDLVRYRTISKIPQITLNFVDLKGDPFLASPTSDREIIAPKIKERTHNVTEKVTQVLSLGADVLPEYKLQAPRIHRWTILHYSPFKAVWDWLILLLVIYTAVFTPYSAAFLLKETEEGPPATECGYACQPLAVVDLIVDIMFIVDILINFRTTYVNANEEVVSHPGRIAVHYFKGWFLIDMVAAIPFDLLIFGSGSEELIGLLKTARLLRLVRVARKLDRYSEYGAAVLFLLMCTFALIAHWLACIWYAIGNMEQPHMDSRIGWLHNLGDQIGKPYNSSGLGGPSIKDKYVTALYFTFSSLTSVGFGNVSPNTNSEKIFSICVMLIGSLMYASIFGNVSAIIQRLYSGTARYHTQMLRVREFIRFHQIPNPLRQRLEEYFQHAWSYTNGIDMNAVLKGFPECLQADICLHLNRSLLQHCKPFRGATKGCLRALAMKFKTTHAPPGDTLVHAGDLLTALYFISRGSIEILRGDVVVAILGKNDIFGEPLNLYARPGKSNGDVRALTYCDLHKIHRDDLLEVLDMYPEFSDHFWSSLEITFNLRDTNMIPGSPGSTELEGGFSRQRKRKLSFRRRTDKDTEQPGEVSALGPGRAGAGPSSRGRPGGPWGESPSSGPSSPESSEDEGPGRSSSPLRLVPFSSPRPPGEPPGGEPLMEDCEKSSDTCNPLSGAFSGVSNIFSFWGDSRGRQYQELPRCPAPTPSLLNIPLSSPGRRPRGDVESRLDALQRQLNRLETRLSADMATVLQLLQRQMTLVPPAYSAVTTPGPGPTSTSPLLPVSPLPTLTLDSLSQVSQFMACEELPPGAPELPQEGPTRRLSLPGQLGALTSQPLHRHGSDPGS
Cytochrome P450 3A4, sequence (P08684 whole entry): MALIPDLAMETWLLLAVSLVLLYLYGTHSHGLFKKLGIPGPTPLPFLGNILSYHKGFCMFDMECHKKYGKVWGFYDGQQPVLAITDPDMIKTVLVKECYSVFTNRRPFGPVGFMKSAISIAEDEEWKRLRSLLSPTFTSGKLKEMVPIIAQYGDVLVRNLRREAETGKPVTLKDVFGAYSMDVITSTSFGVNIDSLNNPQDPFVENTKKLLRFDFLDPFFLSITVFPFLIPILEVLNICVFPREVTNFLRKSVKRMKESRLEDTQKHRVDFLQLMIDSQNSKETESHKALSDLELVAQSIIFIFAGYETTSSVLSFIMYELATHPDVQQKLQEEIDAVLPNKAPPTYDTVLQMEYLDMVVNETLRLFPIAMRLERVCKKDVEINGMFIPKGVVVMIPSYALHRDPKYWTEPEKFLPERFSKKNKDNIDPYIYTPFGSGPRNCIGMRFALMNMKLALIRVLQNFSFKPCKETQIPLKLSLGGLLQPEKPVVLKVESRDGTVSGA
Albumin, sequence (P02768 whole entry): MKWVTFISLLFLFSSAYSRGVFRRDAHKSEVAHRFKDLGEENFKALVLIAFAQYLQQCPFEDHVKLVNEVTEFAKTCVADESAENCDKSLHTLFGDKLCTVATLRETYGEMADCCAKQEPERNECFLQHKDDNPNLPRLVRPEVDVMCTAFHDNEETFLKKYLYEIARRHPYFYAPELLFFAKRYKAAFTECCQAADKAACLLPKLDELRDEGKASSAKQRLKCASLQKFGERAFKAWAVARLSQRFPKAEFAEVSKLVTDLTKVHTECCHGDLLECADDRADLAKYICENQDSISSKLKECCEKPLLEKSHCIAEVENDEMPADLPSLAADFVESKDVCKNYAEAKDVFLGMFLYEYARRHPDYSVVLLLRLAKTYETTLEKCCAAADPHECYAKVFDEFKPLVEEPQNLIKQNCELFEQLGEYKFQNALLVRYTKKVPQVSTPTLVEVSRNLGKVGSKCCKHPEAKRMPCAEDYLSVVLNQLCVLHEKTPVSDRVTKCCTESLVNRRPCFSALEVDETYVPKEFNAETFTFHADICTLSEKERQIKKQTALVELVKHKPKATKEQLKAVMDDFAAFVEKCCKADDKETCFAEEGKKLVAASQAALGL

| Compound | IC50 (Blood [1]) [nM] | IC50 [2] [nM] | IC50 [3] [nM] | further results |
| --- | --- | --- | --- | --- |
| Cc1cc2c(-c3ccc(S(=O)(=O)NC4CCS(=O)(=O)CC4)cn3)ccnc2[nH]1 | 1000 | 79.4 | 79.4 | – |
| Cc1cc2c(-c3ccc(S(=O)(=O)NCCO)cc3)ccnc2[nH]1 | 2510 | – | – | – |
| Cc1cc2c(-c3ccc(S(=O)(=O)N(C)CCO)cc3)ccnc2[nH]1 | 3160 | – | – | Activity (Albumin): 91%; IC50 [4]: 794 nM |
| C[C@@H](CO)NS(=O)(=O)c1ccc(-c2ccnc3[nH]c(C(F)(F)F)cc23)cc1 | 1260 | 316 | 20 | clearance [5]: 7 mL/min/kg; half-life [6]: 192 min; bioavailability [7]: 83% |
| C[C@@H](CO)NS(=O)(=O)c1ccc(-c2ccnc3[nH]c(C4CC4)cc23)cc1 | 501 | 251 | 7.94 | clearance [5]: 15 mL/min/kg; half-life [6]: 54 min; bioavailability [7]: 29% |
| O=S1(=O)CCC(NS(=O)(=O)c2ccc(-c3ccnc4[nH]c(C5CCNCC5)cc34)cc2)CC1 | 631 | 31.6 | 15.8 | – |
| CN(C)Cc1cc2c(-c3ccc(S(=O)(=O)NC4CCS(=O)(=O)CC4)cc3)ccnc2[nH]1 | 1260 | 100 | 20 | – |
| CC(C)(C)c1cc2c(-c3ccc(S(=O)(=O)NCCO)cc3)ccnc2[nH]1 | 1000 | 794 | 20 | – |
| CCc1cc2c(-c3ccc(S(=O)(=O)NC4CCS(=O)(=O)CC4)cc3)ccnc2[nH]1 | 398 | 6.31 | 5.01 | – |
| Cc1cc2c(-c3ccc(S(=O)(=O)NCC(C)(C)O)cc3)ccnc2[nH]1 | 1000 | 200 | 10 | clearance [5]: 70 mL/min/kg; half-life [6]: 36 min; bioavailability [7]: 32% |
| Cc1cc2c(-c3ccc(S(=O)(=O)NC4CCS(=O)(=O)CC4)cc3)ccnc2[nH]1 | 398 | – | – | – |
| Cc1cc2c(-c3ncc(S(=O)(=O)NC4CCS(=O)(=O)CC4)cn3)ccnc2[nH]1 | 3160 | 158 | 794 | – |
| O=S(=O)(NCCO)c1ccc(-c2ccnc3[nH]c(C(F)(F)F)cc23)cc1 | 2510 | 200 | 15.8 | – |
| CC(C)c1cc2c(-c3ccc(S(=O)(=O)NCCO)cc3)ccnc2[nH]1 | 1580 | 398 | 7.94 | clearance [5]: 39 mL/min/kg; half-life [6]: 27 min; Vd [8]: 0.8 L/kg; bioavailability [7]: 18% |
| CC(C)c1cc2c(-c3ccc(S(=O)(=O)NC4CCS(=O)(=O)CC4)cc3)ccnc2[nH]1 | 251 | 6.31 | 6.31 | – |
| O=S(=O)(NCCO)c1ccc(-c2ccnc3[nH]c(C4CC4)cc23)cc1 | 1260 | 200 | 7.94 | IC50 [9]: > 50100 nM; clearance [5]: 13 mL/min/kg; IC50 (Cytochrome P450 3A4): > 10000 nM; fraction unbound [10]: 0.024; IC50 (Cytochrome P450 1A2): > 10000 nM; inhibition (Rattus norvegicus [11]): Active; half-life [6]: 36 min; Vd [8]: 0.6 L/kg; ED50 (Rattus norvegicus [12]): 28.2 µmol/kg; inhibition (Rattus norvegicus [12]): Dose-dependent effect; bioavailability [7]: 49%; CLH (Hepatocyte [13]): < 1 mL/min/g; CLH (Hepatocyte [14]): < 1 mL/min/g; fraction unbound [15]: 0.07; IC50 (Cytochrome P450 2C9): 7000 nM; IC50 (Blood [16]): 6310 nM; fraction unbound [17]: 0.066; solubility [18]: 64 µM (≈ 22.9 µg/mL); IC50 (Cytochrome P450 2D6): > 10000 nM; IC50 [4]: 200 nM |
| O=S1(=O)CCC(NS(=O)(=O)c2ccc(-c3ccnc4[nH]c(Cn5ccnn5)cc34)cc2)CC1 | 1260 | 50.1 | 15.8 | – |
| O=S1(=O)CCC(NS(=O)(=O)c2ccc(-c3ccnc4[nH]c(C5CC5)cc34)cc2)CC1 | 251 | 6.31 | 3.98 | – |
| CC(C)(C)c1cc2c(-c3ccc(S(=O)(=O)NC4CCS(=O)(=O)CC4)cc3)ccnc2[nH]1 | 631 | 25.1 | 7.94 | – |
| CC(C)(O)CNS(=O)(=O)c1ccc(-c2ccnc3[nH]c(C4CC4)cc23)cc1 | 1000 | 316 | 6.31 | clearance [5]: 14 mL/min/kg; half-life [6]: 42 min; bioavailability [7]: 100% |
| Cc1cc2c(-c3ccc(S(=O)(=O)NC4CCS(=O)(=O)CC4)nc3)ccnc2[nH]1 | 398 | 7.94 | 12.6 | – |
